The source made the active and inactive calls. No cut-off for these calls is given here.
Tests used:
[1] = Unbound AUC (0 to 480 mins) in mouse prostate at 23 umol/kg, ip administered as bolus by LC-MS analysis; assay type: ADME, organism-based, Prostate gland; conditions: in vivo
Method in brief: (§1)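 Male mice (25 ± 5 g) dosed i.p. as a bolus at 23 µmol/kg in DMSO/hydroxypropyl-β-cyclodextrin/saline vehicle, sampled at time points 10–480 min; plasma and tissue homogenates (1:3 water) analysed by LC-MS. […] Mean ± SEM.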

[2] = Cmax in mouse prostate at 23 umol/kg, ip administered as bolus by LC-MS analysis; assay type: ADME, organism-based, Prostate gland; design: dose 23 umol/kg, route intraperitoneal; conditions: in vivo
Method in brief: (§2)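 Male adult mice (25 ± 5 g) given a single i.p. bolus at 23 µmol/kg. The dosing solution was 1.36 mM in 10% (v/v) DMSO, 20% (w/v) hydroxypropyl-β-cyclodextrin and 0.9% NaCl. Animals were decapitated at seven time points from 10 to 480 min. Plasma and tissues were acetonitrile-precipitated with repaglinide internal standard and analysed by LC-MS. Parameters were derived from concentration–time data, mean ± SEM (n=3).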

MCF7 [3] = assay: Antiproliferative activity against human MCF7 cells assessed as reduction in cell viability at 25 uM measured after 24 hrs by resazurin dye-based fluorimetric analysis; assay type: functional
Method in brief: (§3)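 MCF-7 cells were seeded at 2 × 10^4 cells/well on collagen-coated plates and treated one day later. Agents were given alone or combined (25 or 100 µM with 100 µM partner drug) in growth medium for 3 days. Viability was read daily by resazurin fluorescence (ex 560/em 590 nm) and expressed relative to untreated controls.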

[4] = Plasma concentration in mouse at 23 umol/kg, ip measured after 180 mins; assay type: ADME, organism-based
[5] = biological target: T1, Large neutral amino acids transporter small subunit 1 (Homo sapiens, UniProt Q01650); assay: Drug uptake in human MCF7 cells assessed as LAT1 mediated drug transport per mg of protein at 100 uM measured 5 mins after cold wash by HPLC analysis; assay type: ADME, cell-based; conditions: mcf7, 5 min
T1 sequence (Q01650 whole entry): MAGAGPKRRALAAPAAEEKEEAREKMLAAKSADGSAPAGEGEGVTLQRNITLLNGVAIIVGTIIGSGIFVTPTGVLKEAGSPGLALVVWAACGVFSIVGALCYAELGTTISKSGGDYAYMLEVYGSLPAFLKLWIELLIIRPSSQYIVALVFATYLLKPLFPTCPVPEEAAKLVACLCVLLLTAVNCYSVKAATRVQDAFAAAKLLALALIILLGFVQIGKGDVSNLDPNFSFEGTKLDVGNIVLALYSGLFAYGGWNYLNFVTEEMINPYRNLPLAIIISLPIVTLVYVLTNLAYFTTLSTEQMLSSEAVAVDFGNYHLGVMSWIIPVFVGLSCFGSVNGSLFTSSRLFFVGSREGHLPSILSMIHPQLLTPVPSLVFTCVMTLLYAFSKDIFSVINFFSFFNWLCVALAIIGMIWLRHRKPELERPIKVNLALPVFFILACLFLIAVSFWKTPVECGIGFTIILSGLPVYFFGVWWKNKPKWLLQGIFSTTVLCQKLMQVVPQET
Method in brief: (§4)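 MCF-7 monolayers were incubated with 100 µM compound in HBSS at 37 °C for 5 or 30 min. Cells got three washes with ice-cold or warm (37 °C) HBSS; in the warm 30 min arm they were washed after 5 min and again after 30 min. Lysates (0.1 M NaOH) were quantified by HPLC-UV against a spiked lysate standard curve and normalised to protein (Bio-Rad assay).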

[6] = Terminal half life in mouse brain at 23 umol/kg, ip administered as bolus by LC-MS analysis; assay type: ADME, organism-based; conditions: read-out: beta t1/2; method in brief: as §2
[7] = AUC (0 to 480 min) in mouse heart at 23 umol/kg, ip administered as bolus by LC-MS analysis; assay type: ADME, organism-based; design: dose 23 umol/kg, time < 8 hr, route intraperitoneal; conditions: in vivo, 8 h; method in brief: as §2
[8] = biological target: T1, Large neutral amino acids transporter small subunit 1; assay: Inhibition of LAT1 in human MCF7 cells assessed as potentiation of bestatin-induced antiproliferative activity by measuring reduction in cell viability at 100 uM measured after 72 hrs by resazurin dye-based fluorimetric analysis
Method in brief: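 MCF-7 cells seeded 2 × 10^4/well on collagen-coated plates, treated one day later in growth medium with inhibitor (25 or 100 µM) plus bestatin or cisplatin (100 µM) for up to 3 days. Viability read daily by resazurin fluorescence (ex 560/em 590 nm). Viability is treated relative to untreated control. Mean ± SD, n=3.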

[9] = Metabolic stability in mouse liver microsomes at 37 degreeC in presence of NADPH regenerating system measured after 2 hrs by HPLC analysis; assay type: ADME, Microsome
Method in brief: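 Incubated at 37 °C for 2 h with mouse liver S9 fraction or with mouse liver microsomes plus NADPH; monitored by UV-HPLC chromatograms.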

[10] = Cmax in mouse brain at 23 umol/kg, ip administered as bolus by LC-MS analysis; assay type: ADME, organism-based; design: dose 23 umol/kg, route intraperitoneal; conditions: in vivo; method in brief: as §2
[11] = Tmax in mouse liver at 23 umol/kg, ip administered as bolus by LC-MS analysis; assay type: ADME, organism-based
Method in brief: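 Adult male mice (25 ± 5 g) given a single i.p. bolus of 23 µmol/kg, dosing solution 1.36 mM in 10% (v/v) DMSO, 20% (w/v) hydroxypropyl-β-cyclodextrin, 0.9% NaCl in water. Decapitation at time points 10–480 min; plasma, brain, liver, prostate, kidney, heart collected. Acetonitrile precipitation with repaglinide internal standard, LC-MS (ESI positive). tmax and t½β taken from concentration-time data; mean ± SEM, n=3.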

[12] = biological target: Large neutral amino acids transporter small subunit 1 (Mus musculus, UniProt Q9Z127); assay: Drug uptake in mouse brain assessed as LAT1-mediated unidirectional transfer constant measured after perfusion; assay type: ADME, tissue-based; conditions: in vivo
Large neutral amino acids transporter small subunit 1 (Mus musculus, UniProt Q9Z127), sequence (Q9Z127 whole entry, the tested form may be a part): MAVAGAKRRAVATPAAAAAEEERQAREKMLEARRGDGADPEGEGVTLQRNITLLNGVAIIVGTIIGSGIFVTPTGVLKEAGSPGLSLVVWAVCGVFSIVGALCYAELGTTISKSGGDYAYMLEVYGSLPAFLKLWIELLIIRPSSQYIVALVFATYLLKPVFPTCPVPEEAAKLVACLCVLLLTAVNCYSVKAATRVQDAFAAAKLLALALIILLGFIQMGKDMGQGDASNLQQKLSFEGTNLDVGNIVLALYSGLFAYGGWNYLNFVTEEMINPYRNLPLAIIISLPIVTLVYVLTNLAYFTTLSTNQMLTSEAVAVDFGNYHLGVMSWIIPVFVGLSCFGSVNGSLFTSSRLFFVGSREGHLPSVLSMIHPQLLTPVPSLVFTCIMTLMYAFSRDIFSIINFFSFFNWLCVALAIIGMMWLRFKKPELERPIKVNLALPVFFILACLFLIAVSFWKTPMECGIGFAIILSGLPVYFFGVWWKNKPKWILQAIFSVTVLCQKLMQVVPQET
Method in brief: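 In situ brain perfusion in anaesthetised male mice used 100 µM compound at 37 °C, 2.5 mL/min, for 60 s, then 2 s drug-free buffer at 4 °C. Kin = Qtot/(Cpf × T); mean ± SD, n=3.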

MCF7 [13] = assay: Antiproliferative activity against human MCF7 cells assessed as reduction in cell viability at 100 measured after 72 hrs by resazurin dye-based fluorimetric analysis; assay type: functional; method in brief: as §3
[14] = Fraction unbound in mouse liver at 23 umol/kg, ip administered as bolus by LC-MS analysis; assay type: ADME, organism-based
Method in brief: (§5)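 Unbound fraction was measured by equilibrium dialysis at 100 µM in mouse plasma and in brain, liver, kidney, heart and prostate homogenates.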

[15] = biological target: T1, Large neutral amino acids transporter small subunit 1; assay: Drug uptake in human MCF7 cells assessed as LAT1 mediated drug transport per mg of protein at 100 uM measured 30 mins after warm wash by HPLC analysis; assay type: ADME, cell-based; conditions: mcf7, 0.5 h; method in brief: as §4
[16] = Fraction unbound in mouse kidney at 23 umol/kg, ip administered as bolus by LC-MS analysis; assay type: ADME, organism-based; method in brief: as §5
[17] = fCmax in mouse liver at 23 umol/kg, ip administered as bolus by LC-MS analysis; assay type: ADME, organism-based; conditions: in vivo; method in brief: as §1
[18] = biological target: T1, Large neutral amino acids transporter small subunit 1; assay: Competitive binding to LAT1 in human MCF7 cells at 100 uM after 30 mins in presence of OATP 1A2/2B1 inhibitor naringin by HPLC analysis; assay type: cell-based
Method in brief: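 MCF-7 cells incubated 30 min at 37 °C in HBSS (pH 7.4) holding 100 µM test compound plus 500 µM competitor. Cells washed three times with ice-cold HBSS and lysed in 0.1 M NaOH. Cell-associated compound measured by HPLC against a lysate-spiked standard curve and normalised to protein. Mean ± SD, n=3.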

Mus musculus = assay: Binding affinity to LAT1 in mouse brain assessed as inhibition of [14C]-L-leucine uptake at 23 umol/kg, ip measured post perfusion with [14C]-L-leucine; assay type: functional, organism-based; conditions: TDE = time-dependent effect
Method in brief: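 Mice under ketamine/xylazine anaesthesia had the right common carotid artery cannulated. Brains were perfused at 37 °C, 2.5 mL/min, for 30 s with 0.157 µM [14C]-L-leucine, then 2 s with analyte-free buffer at 4 °C. Perfusion took place 10 or 180 min after 23 µmol/kg i.p. dosing.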

[19] = AUC (0 to 480 min) in mouse kidney at 23 umol/kg, ip administered as bolus by LC-MS analysis; assay type: ADME, organism-based; design: time < 8 hr, dose 23 umol/kg, route intraperitoneal; conditions: in vivo, 8 h; method in brief: as §2
[20] = AUC (0 to 480 min) in mouse plasma at 23 umol/kg, ip administered as bolus by LC-MS analysis; assay type: ADME, organism-based; design: dose 23 umol/kg, time < 8 hr, route intraperitoneal; conditions: in vivo, 8 h; method in brief: as §2

Compound: CNC(=O)COc1ccc(-c2c(C#N)c(NC(=O)c3cccc(C[C@H](N)C(=O)O)c3)n3c(nc4ccccc43)c2C#N)cc1
- fAUC [1]: 18.4 nmol/g/min
- Cmax [2]: 24.1 nmol/g
- Activity (MCF7 [3]): 13.9%
- concentration at 3 h [4]: 230 nM
- Drug uptake [5]: 2.8 nmol/mg
- half-life [6]: 71.6 min
- AUC [7]: 249 nmol/g/min
- Activity [8]: 68.6%
- Stability [9]: Stable
- Cmax [10]: 0.2 nmol/g
- Tmax [11]: 10 min
- Kin [12]: 8.2 ×10⁻⁵ ml/s/g
- Activity (MCF7 [13]): 47.7%
- fraction unbound [14]: 0.0098
- Drug uptake [15]: 0.21 nmol/mg
- fraction unbound [16]: 0.0166
- fCmax [17]: 0.38 nmol/g
- Activity [18]: Active
- Activity (Mus musculus): Tde
- AUC [19]: 1426 nmol/g/min
- AUC [20]: 795 nmol/min/mL

Reference: ChEMBL document CHEMBL4425108, “A Selective and Slowly Reversible Inhibitor of l-Type Amino Acid Transporter 1 (LAT1) Potentiates Antiproliferative Drug Efficacy in Cancer Cells” (J Med Chem, 2016)
